The record followed here is ChEMBL document CHEMBL4513216, “Probing the Open Global Health Chemical Diversity Library for Multistage-Active Starting Points for Next-Generation Antimalarials” (ACS Infect Dis, 2020).

A short description of this data set: Toxicity liver stage against HepG2, at 10uM. Also on record: test concentration 10 uM, cell line HepG2-A16-CD81EGFP. The class given is cell-based. The following applies: human, HepG2-A16-CD81EGFP cells; read-out: INHIBITION
The gist of the method: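 Uninfected HepG2-A16-CD81EGFP cells, 3 × 10^3 per well, 1536-well, plated on prespotted compound at 10 μM final, parasite-free screening media added to match infected plates; puromycin 10 μM positive, DMSO 0.5% negative; run in parallel with 48 h PbLuc assay at 37 °C, 5% CO2; viability by CellTiter-Glo luminescence, normalized to controls.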
Consider `COCCN1C[C@H]2CN(C(=O)C3CC3)CCN2C1=O`, for which the cytotoxicity at 10 µM turned out to be 7.37%. The figure for `O=C(c1cccs1)N1CCN(Cc2cc(=O)c3ccccc3[nH]2)CC1` is -2.93%; for `Cc1nn(-c2ccccc2Cl)c(C)c1CCC(=O)O` it is 4.68%; for `O=C(NCCn1cccc1)C(c1ccccc1)N1CCCC1` (configuration not stated) it is -0.288%. With `CC(C)(C)C(=O)CN1CCc2ccccc2NCCC1=O`, the cytotoxicity at 10 µM is -104%.

With `CC1=Nc2c(c(=O)[nH]n2C2CCCC2)C(c2ccc(O)cc2)S1` (configuration not stated), the cytotoxicity at 10 µM is -3.39%. Regarding `CCc1cnc2c(c1Nc1ccccc1OC)c(=O)n(C)c(=O)n2C`, the cytotoxicity at 10 µM was 6.87%.

As to `O=C(Cn1c(=O)oc2ccccc21)N1Cc2cncnc2C1`, the cytotoxicity at 10 µM was -0.0603%. On to `O=C([C@H]1CCCO1)N1CCN(Cc2cccnc2)c2ncccc2C1`, for which the cytotoxicity at 10 µM is 13.2%.

In the case of `Cc1ccc(N2CCCc3sc(C(=O)NCC4CCCO4)nc32)nn1` (configuration not stated), the cytotoxicity at 10 µM is -1.19%.

Turning to `NC(=O)N1CC[C@@H]2O[C@@H](COCC(=O)N3CCCC3)CC[C@@H]21`, the cytotoxicity at 10 µM was -0.356%. Turning to `Cc1ccc(CS(=O)(=O)N2CC[C@H]3[C@H]2CC(=O)N3C)cc1`, the cytotoxicity at 10 µM is -7.33%.

`Cc1csc(CN2CC[C@H]3C[C@H](C)O[C@@H]3C2)n1`: the cytotoxicity at 10 µM was found to be 2.58%. The figure for `Cc1nc(CN2C(=O)CC[C@@H]3[C@H]2CCN3C(=O)C2CCCO2)cs1` (some centres not stated) is -9.33%; for `Cc1ccsc1C(=O)N1CCn2cnc(COCC3CC3)c2C1` it is 6.93%. In the case of `Cc1nn(C)c(C)c1-c1ccc(=O)n(C(C)C(=O)NCc2ccco2)n1` (configuration not stated), the cytotoxicity at 10 µM came to 6.93%. With `CNC(=O)CCc1cc(C)nc(C2CCN(C3CCCCC3)CC2)c1`, the cytotoxicity at 10 µM came out at 4.54%. With `COc1ccccc1C1CNCCN1C(=O)c1ccc(F)cc1` (configuration not stated), the cytotoxicity at 10 µM worked out at 0.57%.

Consider `Nc1nccc(C2CCN(CCO)C2)n1` (configuration not stated), for which the cytotoxicity at 10 µM came out at 0.51%.

For `Cc1nsc(N2CCCN(C(=O)CCc3ccsc3)CC2)n1`, the cytotoxicity at 10 µM worked out at 3.8%.

Turning to `N#Cc1cccc(S(=O)(=O)N(CC2CCC2)c2cn[nH]c2)c1`, the cytotoxicity at 10 µM turned out to be 10.9%. In the case of `CCc1noc(C(C)N2CCCN(Cc3noc(C4CC4)n3)CC2)n1` (configuration not stated), the cytotoxicity at 10 µM was -6.87%. For the molecule `O=C(NCCCn1cccn1)c1nc2ccccc2[nH]1`, the cytotoxicity at 10 µM was -7.16%. For the molecule `CC(C)NC(=O)NC(C)c1nc(-c2ccccc2)cs1` (configuration not stated), the cytotoxicity at 10 µM was -11.1%. `CC(C)CCC(=O)NCc1ccc(N2CCCCC2)cc1`: the cytotoxicity at 10 µM was found to be 7.89%. Under `O=C(c1sccc1C1CC1)N1CCCN(c2cccnn2)CC1` stands -8.67%; under `N#Cc1ccc(OCCn2cccn2)cc1`, 11.2%.

`COc1ccc(C(N)=O)cc1NCc1ncc(C(C)(C)C)o1`: the cytotoxicity at 10 µM was -8.2%. For `O=C(c1cnccn1)N1CCN2C[C@H](Oc3cccnc3)C[C@H]2C1`, the cytotoxicity at 10 µM was 4.62%. Under `Cc1nc(CN(C)Cc2csc(-c3cccs3)n2)co1` stands -6.06%; under `CCC(Nc1nc(C(C)C)nc2c1cnn2C)c1ccc(O)cc1` (configuration not stated), -51.2%; under `Cc1nc(NCC(O)CN2CCCCCC2)c2c(C)noc2n1` (configuration not stated), -5.78%. Consider `CN1CCCN(c2cnn(Cc3ccc(C(C)(C)C)cc3)c(=O)c2)CC1`, for which the cytotoxicity at 10 µM was determined as 11.1%. On to `CCOc1ccc(Cl)cc1C(C(=O)O)N1CCC(CO)CC1` (configuration not stated), for which the cytotoxicity at 10 µM stood at 2.93%.

Take `CC(C)c1nc(CN(C)Cc2ncccc2C(=O)O)cs1`: the cytotoxicity at 10 µM is -15.3%. Regarding `O=C(NCCN1CCNC1=O)c1cnc(-c2cccnc2)nc1`, the cytotoxicity at 10 µM is -0.885%. The figure for `CCc1nc(CC(=O)N2CCCC2c2c(C)nn(C)c2OC)cs1` (configuration not stated) is -2.17%; for `Cc1cc(C)n(CC2CN(CC3CCCC3)CCO2)n1` (configuration not stated) it is -16.4%. Under `CCn1cc(CN2CCCN(C(=O)CCc3cnn(C)c3)CC2)cn1` stands 0.153%; under `Cc1nc2cc(O)nn2c(C)c1CCC(=O)NCCCC(C)C`, -1.52%; under `Cc1ccc(CS(=O)(=O)CC(=O)NCCCOC(C)C)cc1`, -2.9%.

As to `COC(=O)C(NC(=O)CC(C)C)c1cc(F)ccc1F` (configuration not stated), the cytotoxicity at 10 µM is -0.481%. The figure for `COc1ccccc1CC(=O)NS(=O)(=O)c1ccc(C#N)cc1` is -10.4%; for `CC(C)c1nccn1C1CCCN(C(=O)CCCc2ccccn2)C1` (configuration not stated) it is -9.02%; for `CCOc1ccnc(N2CCN(C(=O)c3cccnc3)CC2)n1` it is -5.19%. Under `CC(C)c1noc(C(C)N2CCN(Cc3cccs3)CC2)n1` (configuration not stated) stands -6.18%; under `CNC(=O)c1ccc(C(=O)N2CCCC(n3ccnc3C)C2)cn1` (configuration not stated), -0.248%; under `CSc1nccn1-c1cccc(C(=O)NCCC(=O)NC(C)C)c1`, 0.153%.

In the case of `COCCOc1ncccc1C(=O)N1CCCC1Cn1cc(C)cn1` (configuration not stated), the cytotoxicity at 10 µM is -2.95%. Take `Cc1cnn(CC2CCCCN2C(=O)c2cccnc2N(C)C)c1` (configuration not stated): the cytotoxicity at 10 µM was -7.37%. The figure for `CC(=O)NC1CCCN(C(=O)NCCOc2ccc3c(c2)OCO3)C1` (configuration not stated) is -31%.

Consider `CC(C)c1cc(C(=O)N2CCCC(n3cncn3)C2)n[nH]1` (configuration not stated), for which the cytotoxicity at 10 µM was -11.9%. Take `O=C(CCc1c(F)cccc1F)N1CCCCC1Cn1cccn1` (configuration not stated): the cytotoxicity at 10 µM was -11.1%. For `CCn1cnnc1CNC(=O)N1CCN(CC(C)C)CC1`, the cytotoxicity at 10 µM amounted to 9.18%. For `CCOc1ncccc1C(=O)N(C)C1CCN(c2ccccn2)CC1`, the cytotoxicity at 10 µM was -18.7%.

Regarding `Cc1ccoc1C(=O)N1CCCN(Cc2cnn(C)c2)CC1`, the cytotoxicity at 10 µM was -11.1%. For the molecule `CCn1cc(CN2CCCN(C(=O)c3c(C)oc(C)c3C)CC2)cn1`, the cytotoxicity at 10 µM is -8.89%. On to `CCC(O)CN1CCN(C(=O)Cc2nc(-c3ccco3)oc2C)CC1` (configuration not stated), for which the cytotoxicity at 10 µM is -2.94%.

`CC(=O)N1CCN(Cn2nc(-c3ccc(F)cc3)oc2=O)CC1`: the cytotoxicity at 10 µM is -3.89%. Regarding `Cc1cc2n(n1)CC(CNCc1cnn(-c3ccccc3)c1)CN2` (configuration not stated), the cytotoxicity at 10 µM is -9.01%. Consider `CCN(C(=O)CS(=O)(=O)Cc1cc(Cl)c2c(c1)OCCCO2)C1CC1`, for which the cytotoxicity at 10 µM was 0.787%.

For the molecule `CC(=O)N1CCCN(C(=O)c2ccn(-c3cccc(Cl)c3)n2)CC1`, the cytotoxicity at 10 µM is -1.37%.

In the case of `CCc1nc(C)c(C(=O)NCCN2CCC(C)CC2)s1`, the cytotoxicity at 10 µM is -5.6%. The figure for `Cc1ccc(CN(CCN(C)C)Cc2ccnn2C2CCCCO2)o1` (configuration not stated) is 0.267%; for `Cc1cccc(CN2CCC(c3csc4nccn34)CC2)n1` it is 1.54%.

Take `C1CN(CC2CC2)C(COCC2CC2)c2nnn(CC3CC3)c21` (configuration not stated): the cytotoxicity at 10 µM was -3.66%. On to `CCOC1COC2(CCN(c3ccccn3)CC2)C1` (configuration not stated), for which the cytotoxicity at 10 µM was 3.77%.

Consider `O=C(NCCCO)c1cc(-c2cc[nH]n2)n2ccccc12`, for which the cytotoxicity at 10 µM was 14.3%. On to `O=C([C@@H]1C[C@@H]2CCN(Cc3ccccn3)C[C@H]2O1)N1CCCO1`, for which the cytotoxicity at 10 µM came out at 2.29%.

As to `O=C(c1ccccc1F)N1C[C@H]2CCC[C@@]2(COCc2ccncc2)C1`, the cytotoxicity at 10 µM is 7.4%.

For `CCN1CCO[C@@H]2CN(S(=O)(=O)c3cccs3)CC[C@@H]2C1`, the cytotoxicity at 10 µM is 4.82%. With `Cn1nc(Br)c2c(NCCN)ncnc21`, the cytotoxicity at 10 µM worked out at 20.2%.
